The first assay has as its system A549. Briefly: Induction of cell cycle arrest in human A549 cells assessed as accumulation at G2/M phase at 0.1 uM after 48 hrs using propidium iodide staining by FACS analysis (reference value: 3.2 %). Type of assay: functional.
Conditions: not given
On the technique in general: Flow cytometry measures light scatter and fluorescence of single cells or particles in a stream.
For `COc1cc([C@@H]2c3cc4c(cc3[C@@H](O[C@@H]3O[C@@H]5CO[C@@H](C)O[C@H]5[C@H](O)[C@H]3O)[C@H]3COC(=O)[C@H]23)OCO4)cc(OC)c1O` [ETOPOSIDE], the Activity was 10.5%.

In a further assay the test system is A549. Briefly: Induction of cell cycle arrest in human A549 cells assessed as accumulation at sub-G1 phase at 0.5 uM after 48 hrs using propidium iodide staining by FACS analysis (reference value: 21.7 %). The format is functional.
Conditions: not given
Regarding `COc1cc([C@@H]2c3cc4c(cc3C[C@H]3COC(=O)[C@@H]32)OCO4)cc(OC)c1OC` [DESOXYPODOPHYLLOTOXIN], the Activity worked out at 13.1%.

In the next assay the test system is A549. The assay can be described thus: Induction of cell cycle arrest in human A549 cells assessed as accumulation at G1 phase at 0.1 uM after 48 hrs using propidium iodide staining by FACS analysis (reference value: 59.9 %). The format is functional.
Conditions: not given
As to `COc1cc([C@@H]2c3cc4c(cc3[C@@H](O[C@@H]3O[C@@H]5CO[C@@H](C)O[C@H]5[C@H](O)[C@H]3O)[C@H]3COC(=O)[C@H]23)OCO4)cc(OC)c1O` [ETOPOSIDE], the Activity is on record as 26%.

A further assay deals with A549. The assay can be described thus: Cytotoxicity against human A549 cells after 48 hrs by MTT assay. Type of assay: functional, cell-based. The conditions noted are these: A549, 48 h. A digest of the protocol:
(§1)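 Cells kept at 37 °C under 5% CO2, plated and allowed to attach for 24 h, then exposed in quadruplicate wells for 48 h to five saline-dissolved concentrations. IC50 is the mean of three independent experiments.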
Background: Formazan colour is commonly taken as a measure of viable cells.
Usually IC50 stands for the concentration that gives 50% inhibition. Molecule `COc1cc([C@@H]2c3cc4c(cc3C[C@H]3COC(=O)[C@@H]32)OCO4)cc(OC)c1OC(=O)N[C@H](CCSC)C(=O)N1CCNCC1` registered an IC50 of 208 nM.

`COc1cc([C@@H]2c3cc4c(cc3[C@@H](O[C@@H]3O[C@@H]5CO[C@@H](C)O[C@H]5[C@H](O)[C@H]3O)[C@H]3COC(=O)[C@H]23)OCO4)cc(OC)c1O` [ETOPOSIDE]: inhibition was half-maximal at 14800 nM (IC50).

Consider `COc1cc([C@@H]2c3cc4c(cc3C[C@H]3COC(=O)[C@@H]32)OCO4)cc(OC)c1OC(=O)NCC(=O)N1CCN(c2ccc(O)cc2)CC1`, for which the IC50 worked out at 2390 nM.

As for `COc1cc([C@@H]2c3cc4c(cc3C[C@H]3COC(=O)[C@@H]32)OCO4)cc(OC)c1OC(=O)NCC(=O)N1CCN(C)CC1`, the half-inhibitory concentration (IC50) came out at 3960 nM.

As to `COc1cc([C@@H]2c3cc4c(cc3C[C@H]3COC(=O)[C@@H]32)OCO4)cc(OC)c1OC(=O)N[C@@H](Cc1ccccc1)C(=O)N1CCNCC1`, it took 80.2 nM to reach half-maximal inhibition (IC50).

As for `COc1cc([C@@H]2c3cc4c(cc3C[C@H]3COC(=O)[C@@H]32)OCO4)cc(OC)c1OC(=O)NCC(=O)N1CCN(C2CCCC2)CC1`, the half-inhibitory concentration (IC50) was determined as 1720 nM.

Molecule `COc1cc([C@@H]2c3cc4c(cc3C[C@H]3COC(=O)[C@@H]32)OCO4)cc(OC)c1O` [4'-DEMETHYLDEOXYPODOPHYLLOTOXIN] had an IC50 of 3750 nM.

For the molecule `COc1cc([C@@H]2c3cc4c(cc3C[C@H]3COC(=O)[C@@H]32)OCO4)cc(OC)c1OC(=O)N[C@@H](CCSC)C(=O)N1CCN(c2ccc([N+](=O)[O-])cc2)CC1`, the IC50 was found to be 183 nM.

In the case of `COc1cc([C@@H]2c3cc4c(cc3C[C@H]3COC(=O)[C@@H]32)OCO4)cc(OC)c1OC` [DESOXYPODOPHYLLOTOXIN], inhibition was half-maximal at 470 nM (IC50).

The test system of another assay is HeLa. Briefly: Cytotoxicity against human HeLa cells after 48 hrs by MTT assay. Type of assay: functional, cell-based.
Conditions: not given
Put shortly:
as §1
Molecule `COc1cc([C@@H]2c3cc4c(cc3C[C@H]3COC(=O)[C@@H]32)OCO4)cc(OC)c1OC(=O)N[C@H](CCSC)C(=O)N1CCNCC1` returned an IC50 of 203 nM.

With `COc1cc([C@@H]2c3cc4c(cc3[C@@H](O[C@@H]3O[C@@H]5CO[C@@H](C)O[C@H]5[C@H](O)[C@H]3O)[C@H]3COC(=O)[C@H]23)OCO4)cc(OC)c1O` [ETOPOSIDE], the IC50 came to 50600 nM.

`COc1cc([C@@H]2c3cc4c(cc3C[C@H]3COC(=O)[C@@H]32)OCO4)cc(OC)c1OC(=O)NCC(=O)N1CCN(c2ccc(O)cc2)CC1` came in with a half-maximal inhibitory concentration (IC50) of 7010 nM.

Molecule `COc1cc([C@@H]2c3cc4c(cc3C[C@H]3COC(=O)[C@@H]32)OCO4)cc(OC)c1OC(=O)NCC(=O)N1CCN(C)CC1` registered a 50% inhibitory concentration (IC50) of 703 nM.

As for `COc1cc([C@@H]2c3cc4c(cc3C[C@H]3COC(=O)[C@@H]32)OCO4)cc(OC)c1OC(=O)N[C@@H](Cc1ccccc1)C(=O)N1CCNCC1`, the IC50 turned out to be 433 nM.

`COc1cc([C@@H]2c3cc4c(cc3C[C@H]3COC(=O)[C@@H]32)OCO4)cc(OC)c1OC(=O)NCC(=O)N1CCN(C2CCCC2)CC1` registered a half-inhibitory concentration (IC50) of 3070 nM.

The molecule `COc1cc([C@@H]2c3cc4c(cc3C[C@H]3COC(=O)[C@@H]32)OCO4)cc(OC)c1O` [4'-DEMETHYLDEOXYPODOPHYLLOTOXIN] yielded an IC50 of 7430 nM.

In turn, `COc1cc([C@@H]2c3cc4c(cc3C[C@H]3COC(=O)[C@@H]32)OCO4)cc(OC)c1OC(=O)N[C@@H](CCSC)C(=O)N1CCN(c2ccc([N+](=O)[O-])cc2)CC1` returned an IC50 of 191 nM.

Take `COc1cc([C@@H]2c3cc4c(cc3C[C@H]3COC(=O)[C@@H]32)OCO4)cc(OC)c1OC` [DESOXYPODOPHYLLOTOXIN]: the concentration for half-maximal inhibition (IC50) was found to be 36000 nM.

Another assay has as its system A549. The assay can be described thus: Induction of cell cycle arrest in human A549 cells assessed as accumulation at S phase at 0.5 uM after 48 hrs using propidium iodide staining by FACS analysis (reference value: 36.7 %).
Conditions: not given
The format is functional.
On to `COc1cc([C@@H]2c3cc4c(cc3C[C@H]3COC(=O)[C@@H]32)OCO4)cc(OC)c1OC` [DESOXYPODOPHYLLOTOXIN], for which the Activity was found to be 1.4%.

The test system of a further assay is A549. Briefly: Induction of cell cycle arrest in human A549 cells assessed as accumulation at G1 phase at 0.5 uM after 48 hrs using propidium iodide staining by FACS analysis (reference value: 59.9 %). The format is functional.
Conditions: not given
Take `COc1cc([C@@H]2c3cc4c(cc3C[C@H]3COC(=O)[C@@H]32)OCO4)cc(OC)c1OC` [DESOXYPODOPHYLLOTOXIN]: the Activity is reported as 85.5%.

The next assay relates to A549. The assay can be described thus: Induction of cell cycle arrest in human A549 cells assessed as accumulation at S phase at 0.1 uM after 48 hrs using propidium iodide staining by FACS analysis (reference value: 36.7 %).
Conditions: not given
The format is functional.
Turning to `COc1cc([C@@H]2c3cc4c(cc3[C@@H](O[C@@H]3O[C@@H]5CO[C@@H](C)O[C@H]5[C@H](O)[C@H]3O)[C@H]3COC(=O)[C@H]23)OCO4)cc(OC)c1O` [ETOPOSIDE], the Activity amounted to 59.4%.

The next assay has as its system A549. The assay can be described thus: Induction of cell cycle arrest in human A549 cells assessed as accumulation at sub-G1 phase at 0.1 uM after 48 hrs using propidium iodide staining by FACS analysis (reference value: 21.7 %).
Conditions: not given
The format is functional.
Consider `COc1cc([C@@H]2c3cc4c(cc3[C@@H](O[C@@H]3O[C@@H]5CO[C@@H](C)O[C@H]5[C@H](O)[C@H]3O)[C@H]3COC(=O)[C@H]23)OCO4)cc(OC)c1O` [ETOPOSIDE], for which the Activity turned out to be 4.1%.

The next assay has as its system SiHa. Briefly: Cytotoxicity against human SiHa cells after 48 hrs by MTT assay.
Conditions: not given
The format is functional, cell-based. A digest of the protocol:
as §1
`COc1cc([C@@H]2c3cc4c(cc3C[C@H]3COC(=O)[C@@H]32)OCO4)cc(OC)c1OC(=O)N[C@H](CCSC)C(=O)N1CCNCC1` had a half-maximal inhibitory concentration (IC50) of 83.9 nM.

`COc1cc([C@@H]2c3cc4c(cc3[C@@H](O[C@@H]3O[C@@H]5CO[C@@H](C)O[C@H]5[C@H](O)[C@H]3O)[C@H]3COC(=O)[C@H]23)OCO4)cc(OC)c1O` [ETOPOSIDE] returned an IC50 of 30700 nM.

As for `COc1cc([C@@H]2c3cc4c(cc3C[C@H]3COC(=O)[C@@H]32)OCO4)cc(OC)c1OC(=O)NCC(=O)N1CCN(c2ccc(O)cc2)CC1`, half-maximal inhibition (IC50) was put at 4760 nM.

In turn, `COc1cc([C@@H]2c3cc4c(cc3C[C@H]3COC(=O)[C@@H]32)OCO4)cc(OC)c1OC(=O)NCC(=O)N1CCN(C)CC1` registered an IC50 of 4970 nM.

For `COc1cc([C@@H]2c3cc4c(cc3C[C@H]3COC(=O)[C@@H]32)OCO4)cc(OC)c1OC(=O)N[C@@H](Cc1ccccc1)C(=O)N1CCNCC1`, half-maximal inhibition (IC50) was put at 160 nM.

`COc1cc([C@@H]2c3cc4c(cc3C[C@H]3COC(=O)[C@@H]32)OCO4)cc(OC)c1OC(=O)NCC(=O)N1CCN(C2CCCC2)CC1`: 135 nM corresponded to half-maximal inhibition (IC50).

`COc1cc([C@@H]2c3cc4c(cc3C[C@H]3COC(=O)[C@@H]32)OCO4)cc(OC)c1O` [4'-DEMETHYLDEOXYPODOPHYLLOTOXIN] gave an IC50 of 2070 nM.

Take `COc1cc([C@@H]2c3cc4c(cc3C[C@H]3COC(=O)[C@@H]32)OCO4)cc(OC)c1OC(=O)N[C@@H](CCSC)C(=O)N1CCN(c2ccc([N+](=O)[O-])cc2)CC1`: the 50% inhibitory concentration (IC50) worked out at 160 nM.

Take `COc1cc([C@@H]2c3cc4c(cc3C[C@H]3COC(=O)[C@@H]32)OCO4)cc(OC)c1OC` [DESOXYPODOPHYLLOTOXIN]: the IC50 was 10200 nM.
